Columns and labels:
[1] = Single oral dose of 316 mg TU in hypogonadal men; type: in vivo, human; settings: TU concentrations below 15 ng/mL; oral 316 mg TU
Method in brief: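 Eight hypogonadal men received one 316 mg oral TU dose in a self‑emulsifying system just before a meal. Blood was drawn at −30 and 0 min, then hourly for 12 h, into plain and NaF‑EDTA tubes. T was measured by LC‑MS/MS after ethyl acetate:hexane (3:2) extraction. The % difference in T between tube types was plotted against the matching average TU, with regression.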

[2] = TU added to serum with increasing NaF, T measured; type: in vitro ADME, human; settings: 500 ng/mL TU added to two serum samples or an aqueous solution
blood esterases = assay: Ex vivo addition of TU to blood in different blood collection tubes; type: in vitro ADME, human
Method in brief: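 Venous blood from hypogonadal or healthy men is aliquoted (2 mL) into duplicate plain or inhibitor-containing tubes. TU in methanol (≤1% methanol) is added to 30–1000 ng/mL final, then held 30/60 min at 4 °C or RT before centrifugation. T is extracted with ethyl acetate:hexane (3:2) and measured by LC‑MS/MS (m/z 289.2/109.0, D2‑T internal standard). Results are % difference vs the average plain tube with no ester added.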

[3] = TU 300 ng/mL, K2EDTA (1.8 mg/mL) tube, 30 min 4 °C, Experiment 2
[4] = TU 300 ng/mL, K2EDTA (1.8 mg/mL) tube, 60 min 4 °C, Experiment 2
[5] = TU 300 ng/mL, K2EDTA (1.8 mg/mL) tube, 60 min RT, Experiment 2
[6] = TU 300 ng/mL, NaF (1.5 mg/mL) + Na2EDTA (3 mg/mL) tube, 60 min RT, Experiment 2
[7] = TU 300 ng/mL, NaF (5 mg/mL) + K2Oxalate (4 mg/mL) tube, 60 min RT, Experiment 2
[8] = TU 300 ng/mL, NaF (15 mg/mL) tube, 30 min 4 °C, Experiment 1
[9] = TU 300 ng/mL, NaF (15 mg/mL) tube, 30 min RT, Experiment 1
[10] = TU 300 ng/mL, P800 tube, 30 min 4 °C, Experiment 2
[11] = TU 300 ng/mL, P800 tube, 60 min 4 °C, Experiment 2
[12] = TU 300 ng/mL, P800 tube, 60 min RT, Experiment 2
[13] = TU 300 ng/mL, Plain tube, 30 min 4 °C, Experiment 1
[14] = TU 300 ng/mL, Plain tube, 30 min RT, Experiment 1
[15] = TU 300 ng/mL, P‐800 tube, 30 min 4 °C, Experiment 1
[16] = TU 300 ng/mL, P‐800 tube, 30 min RT, Experiment 1
[17] = TU 600 ng/mL, K2EDTA (1.8 mg/mL) tube, 30 min 4 °C, Experiment 2
[18] = TU 600 ng/mL, K2EDTA (1.8 mg/mL) tube, 60 min 4 °C, Experiment 2
[19] = TU 600 ng/mL, K2EDTA (1.8 mg/mL) tube, 60 min RT, Experiment 2
[20] = TU 600 ng/mL, NaF (1.5 mg/mL) + Na2EDTA (3 mg/mL) tube, 60 min RT, Experiment 2
[21] = TU 600 ng/mL, NaF (5 mg/mL) + K2Oxalate (4 mg/mL) tube, 60 min RT, Experiment 2
[22] = TU 600 ng/mL, NaF (15 mg/mL) tube, 30 min 4 °C, Experiment 1
[23] = TU 600 ng/mL, NaF (15 mg/mL) tube, 30 min RT, Experiment 1
[24] = TU 600 ng/mL, P800 tube, 30 min 4 °C, Experiment 2
[25] = TU 600 ng/mL, P800 tube, 60 min 4 °C, Experiment 2
[26] = TU 600 ng/mL, P800 tube, 60 min RT, Experiment 2
[27] = TU 600 ng/mL, Plain tube, 30 min 4 °C, Experiment 1
[28] = TU 600 ng/mL, Plain tube, 30 min 4 °C, Experiment 2
[29] = TU 600 ng/mL, Plain tube, 30 min RT, Experiment 1
[30] = TU 600 ng/mL, Plain tube, 60 min 4 °C, Experiment 2
[31] = TU 600 ng/mL, Plain tube, 60 min RT, Experiment 2
[32] = TU 600 ng/mL, P‐800 tube, 30 min 4 °C, Experiment 1
[33] = TU 600 ng/mL, P‐800 tube, 30 min RT, Experiment 1

In the case of `CCCCCCCCCCC(=O)O[C@H]1CC[C@H]2[C@@H]3CCC4=CC(=O)CC[C@]4(C)[C@H]3CC[C@]12C` [TU, testosterone undecanoate], the “Mean difference in T concentrations between plain and NaF‐EDTA tubes” value [1] is reported as ~0%, the “Measured T levels after incubation with different amounts of NaF” value [2] is reported as “did not increase” and the “% difference vs. no TU added” value (blood esterases; [3]) is reported as “+20.5%”. For the same molecule, the “Measured T” value (blood esterases; [3]) was 534.5 ng/dL, the “% difference vs. no TU added” value (blood esterases; [4]) was “+14.7%” and the “Measured T” value (blood esterases; [4]) was 521.5 ng/dL. For the same molecule, the “% difference vs. no TU added” value (blood esterases; [5]) was “+129.7%”, the “Measured T” value (blood esterases; [5]) was 1105.0 ng/dL and the “% difference vs. no TU added” value (blood esterases; [6]) was “+57.5%”. The “Measured T” value (blood esterases; [6]) was 705.0 ng/dL, the “% difference vs. no TU added” value (blood esterases; [7]) was “+79.5%” and the “Measured T” value (blood esterases; [7]) was 717.0 ng/dL. The “% difference vs. no TU added” value (blood esterases; [8]) was −0.6%, the “Measured T” value (blood esterases; [8]) was 269.5 ng/dL and the “% difference vs. no TU added” value (blood esterases; [9]) was “+16.4%”. The “Measured T” value (blood esterases; [9]) was 301.5 ng/dL, the “% difference vs. no TU added” value (blood esterases; [10]) was “+13.1%” and the “Measured T” value (blood esterases; [10]) was 492.5 ng/dL. For the same molecule, the “% difference vs. no TU added” value (blood esterases; [11]) was “+3.3%”, the “Measured T” value (blood esterases; [11]) was 491.5 ng/dL and the “% difference vs. no TU added” value (blood esterases; [12]) was “+100.9%”. The “Measured T” value (blood esterases; [12]) was 860.0 ng/dL, the “% difference vs. no TU added” value (blood esterases; [13]) was “+17.9%” and the “Measured T” value (blood esterases; [13]) was 412.0 ng/dL. For the same molecule, the “Measured T” value (blood esterases; TU 300 ng/mL, Plain tube, 30 min 4 °C, Experiment 2) was 624.5 ng/dL, the “% difference vs. no TU added” value (blood esterases; [14]) was “+43.1%” and the “Measured T” value (blood esterases; [14]) was 505.0 ng/dL. The “Measured T” value (blood esterases; TU 300 ng/mL, Plain tube, 60 min 4 °C, Experiment 2) was 741.5 ng/dL, the “Measured T” value (blood esterases; TU 300 ng/mL, Plain tube, 60 min RT, Experiment 2) was 984.0 ng/dL and the “% difference vs. no TU added” value (blood esterases; [15]) was “+18.7%”. For the same molecule, the “Measured T” value (blood esterases; [15]) was 384.0 ng/dL, the “% difference vs. no TU added” value (blood esterases; [16]) was “+41.7%” and the “Measured T” value (blood esterases; [16]) was 467.0 ng/dL. The “% difference vs. no TU added” value (blood esterases; [17]) was “+21.6%”, the “Measured T” value (blood esterases; [17]) was 539.5 ng/dL and the “% difference vs. no TU added” value (blood esterases; [18]) was “+47.3%”. The “Measured T” value (blood esterases; [18]) was 669.5 ng/dL, the “% difference vs. no TU added” value (blood esterases; [19]) was “+266.9%” and the “Measured T” value (blood esterases; [19]) was 1765.0 ng/dL. The “% difference vs. no TU added” value (blood esterases; [20]) was “+176.0%”, the “Measured T” value (blood esterases; [20]) was 1235.0 ng/dL and the “% difference vs. no TU added” value (blood esterases; [21]) was “+171.6%”. For the same molecule, the “Measured T” value (blood esterases; [21]) was 1085.0 ng/dL, the “% difference vs. no TU added” value (blood esterases; [22]) was “+24.2%” and the “Measured T” value (blood esterases; [22]) was 336.5 ng/dL. The “% difference vs. no TU added” value (blood esterases; [23]) was “+39.0%”, the “Measured T” value (blood esterases; [23]) was 360.0 ng/dL and the “% difference vs. no TU added” value (blood esterases; [24]) was “+18.3%”. For the same molecule, the “Measured T” value (blood esterases; [24]) was 515.0 ng/dL, the “% difference vs. no TU added” value (blood esterases; [25]) was “+22.3%” and the “Measured T” value (blood esterases; [25]) was 582.0 ng/dL. For the same molecule, the “% difference vs. no TU added” value (blood esterases; [26]) was “+222.4%”, the “Measured T” value (blood esterases; [26]) was 1380.0 ng/dL and the “% difference vs. no TU added” value (blood esterases; [27]) was “+30.3%”. For the same molecule, the “Measured T” value (blood esterases; [27]) was 455.5 ng/dL, the “% difference vs. no TU added” value (blood esterases; [28]) was “+23.7%” and the “Measured T” value (blood esterases; [28]) was 541.0 ng/dL. For the same molecule, the “% difference vs. no TU added” value (blood esterases; [29]) was “+130.6%”, the “Measured T” value (blood esterases; [29]) was 814.0 ng/dL and the “% difference vs. no TU added” value (blood esterases; [30]) was “+88.8%”. The “Measured T” value (blood esterases; [30]) was 794.0 ng/dL, the “% difference vs. no TU added” value (blood esterases; [31]) was “+271.8%” and the “Measured T” value (blood esterases; [31]) was 1515.0 ng/dL. For the same molecule, the “% difference vs. no TU added” value (blood esterases; [32]) was “+15.8%”, the “Measured T” value (blood esterases; [32]) was 374.5 ng/dL and the “% difference vs. no TU added” value (blood esterases; [33]) was “+95.1%”. For the same molecule, the “Measured T” value (blood esterases; [33]) was 643.0 ng/dL, the T measured (blood esterases; TU added 30 ng/mL, blood from four hypogonadal men, plain tubes, baseline serum T 26.0 ± 6.2 ng/dL) was 48.9 ± 5.1 ng/dL and the “Increase in measured T from baseline” value (blood esterases; highest TU concentration (1000 ng/mL), blood from hypogonadal men, plain tubes) was ≤ 22 fold. The “Reduction of overestimation of T by collecting blood into NaF tubes” value (blood esterases; increasing amounts of TU added to blood) was 30–85% and the “Overestimation of measured T levels” value (blood esterases; increasing amounts of TU added to plain tubes, Table 3, Experiments 1 and 2) was “+24 to 272%”.

Source: publication PMC6519384 (Andrology, 2018)
